# According to ChEMBL document CHEMBL4837214, “Design, synthesis, and biological evaluation of novel tetrahydroprotoberberine derivatives to reduce SREBPs expression for the treatment of hyperlipidemia” (Eur J Med Chem, 2021):
# Activity calls are given as the source filed them. No cut-off for these calls is given here.
# Legend:
# [1] = tested on: Mus musculus; experiment: Hypolipidemic activity in high fat diet-induced C57BL/6J mouse assessed as reduction in SREBPs expression in liver at 170 to 340 mg/kg, po administered daily for 6 weeks by Western blot analysis; type: functional, organism-based; conditions: dose 170-340 mg/kg
# Summary of the method: (§1)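 Male C57BL/6J mice, six weeks old, fed a 45%-fat diet (HFD) for 15 weeks; chow-fed mice served as controls. Obese mice were randomized to vehicle (0.1% w/v CMC-Na) or 170 or 340 mg/kg, gavaged daily for 6 weeks while diet continued. Body weight, food intake, organ weights, serum lipids, tissue histology (H&E, Oil red O), liver SREBP blots and liver qPCR followed.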
# [2] = Half life in Sprague-Dawley rat at 10 mg/kg, po measured upto 24 hrs by LC-MS/MS analysis; type: ADME, organism-based; conditions: in vivo
# Summary of the method: (§2)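 Six SD rats split into two groups of three, dosed 1 mg/kg IV or 10 mg/kg orally. IV blood drawn at 2, 5, 15, 30 min and 1, 2, 4, 6, 8, 12 h. Oral blood drawn at 5, 15, 30 min and 1, 2, 4, 6, 8, 12, 24 h. Serum drug measured by LC/MS/MS. Parameters are the average of three runs.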
# [3] = Cmax in Sprague-Dawley rat at 1 mg/kg, iv measured upto 12 hrs by LC-MS/MS analysis; type: ADME, organism-based; design: route intravenous, dose 1 mg/kg, time <=12; conditions: in vivo; summary of the method: as §2
# [4] = AUC (0 to infinity) in Sprague-Dawley rat at 1 mg/kg, iv measured upto 12 hrs by LC-MS/MS analysis; type: ADME, organism-based; design: route intravenous, dose 1 mg/kg, time <=12; conditions: in vivo
# Summary of the method: (§3)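 Six SD rats split into two groups (n=3 each), dosed once either intravenously at 1 mg/kg or orally at 10 mg/kg. Blood sampled at 2 min–12 h after IV dosing and at 5 min–24 h after oral dosing. Serum drug level measured by LC/MS/MS. AUC0-∞ is the mean of three runs.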
# [5] = tested on: HepG2; experiment: Down regulation of precursor and mature forms of SREBP-1 protein expression in human HepG2 cells after 24 hrs by Western blotting analysis; type: functional, cell-based; conditions: dose 5-80 µM
# Summary of the method: (§4)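 HepG2 cells treated 24 h at the indicated doses and lysed in RIPA buffer with protease inhibitors; protein quantified by BCA. Lysates run on 10% SDS-PAGE and blotted to nitrocellulose. After 5% milk block, primary antibody applied overnight at 4 °C and secondary 1 h at room temperature. β-actin served as loading reference.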
# [6] = Toxicity in high fat diet-induced C57BL/6J mouse assessed as reduction in food intake at 170 to 340 mg/kg, po measured every week for 6 weeks; type: organism-based; conditions: in vivo, 1008 h, dose 170-340 mg/kg; summary of the method: as §1
# [7] = tested on: HepG2; experiment: Down regulation of precursor and mature forms of SREBP-2 protein expression in human HepG2 cells after 24 hrs by Western blotting analysis; type: functional, cell-based; conditions: dose 5-80 µM; summary of the method: as §4
# [8] = Toxicity in high fat diet-induced C57BL/6J mouse assessed as change in heart morphology at 170 to 340 mg/kg, po administered for 6 weeks by H and E staining-based assay; type: organism-based; conditions: in vivo, 1008 h, dose 170-340 mg/kg; summary of the method: as §1
# [9] = tested on: HepG2; experiment: Cytotoxicity against human HepG2 cells assessed as reduction in cell viability at 10 uM after 24 hrs by CCK8 assay; type: functional
# [10] = tested on: Mus musculus; experiment: Hypolipidemic activity in high fat diet-fed C57BL/6J mouse assessed as reduction in epididymal fat/body weight ratio at 170 to 340 mg/kg/day, po administered for 6 weeks; type: functional, organism-based; conditions: dose 170-340 mg/kg/day; summary of the method: as §1
# [11] = Toxicity in high fat diet-induced C57BL/6J mouse assessed as change in spleen morphology at 170 to 340 mg/kg, po administered for 6 weeks by H and E staining-based assay; type: organism-based; conditions: in vivo, 1008 h, dose 170-340 mg/kg; summary of the method: as §1
# [12] = Cmax in Sprague-Dawley rat at 10 mg/kg, po measured upto 24 hrs by LC-MS/MS analysis; type: ADME, organism-based; design: route oral, dose 10 mg/kg, time <=24; conditions: in vivo; summary of the method: as §2
# [13] = AUC (0 to infinity) in Sprague-Dawley rat at 10 mg/kg, po measured upto 24 hrs by LC-MS/MS analysis; type: ADME, organism-based; design: route oral, dose 10 mg/kg, time <=24; conditions: in vivo; summary of the method: as §3
smiles,measurement,setting,value
COc1ccc2c(c1OCC1CCCCC1)CN1CCc3cc4c(cc3C1C2)OCO4 (stereo not drawn),Activity,[1],Active
same,half-life,[2],5.36 h
same,Cmax,[3],901 ng/mL
same,AUC(0-inf),[4],659 ng·h/mL
same,Activity,[5],Dose-Dependent Effect
same,Activity,[6],Non-Toxic
same,Activity,[7],Dose-Dependent Effect
same,Activity,[8],Non-Toxic
same,Activity,[9],93%
same,Activity,[10],Active
same,Activity,[11],Non-Toxic
same,Cmax,[12],428 ng/mL
same,AUC,[13],4290 ng·h/mL
